The record followed here is ChEMBL document CHEMBL2331272, “Bromotyrosine alkaloids from the Australian marine sponge Pseudoceratina verrucosa” (J Nat Prod, 2013).

The subject of assay [1] is HeLa. Put plainly: Cytotoxicity against human HeLa cells assessed as inhibition of cell viability after 72 hrs by alamar blue assay. In kind it is functional, cell-based. The essentials: (§1)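 HeLa and PC3 cells grown in RPMI with 10% FBS and penicillin/streptomycin, 37 °C, 5% CO2; 1000 cells/well adhered overnight. Ten-point dilutions, final 100 μM to 3 nM, 1% DMSO, triplicate; 72 h exposure. Alamar blue added (10% final), fluorescence ex 535/em 590 nm. IC50 by nonlinear regression; IC50 or % inhibition at 100 μM as mean SD of two independent experiments.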
A general note: The colour change of resazurin is a common sign of viable cells or microbes.

Assay [2] deals with NFF. As to the kind of experiment: Cytotoxicity against human NFF cells assessed as inhibition of cell viability after 72 hrs by alamar blue assay. In kind it is functional, cell-based. In a few lines: (§2)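 NFF fibroblasts grown in DMEM with 10% FBS and penicillin/streptomycin, 37 °C, 5% CO2; 1000 cells/well seeded and adhered overnight. Compounds tested in ten-point series, final 100 μM to 3 nM, 1% DMSO, triplicate wells; 72 h incubation. Readout by Alamar blue (10% final), ex 535/em 590 nm. IC50 by nonlinear regression; IC50 or % inhibition at 100 μM as mean SD, two independent experiments.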

Assay [3] deals with PC-3. As to the kind of experiment: Cytotoxicity against human PC3 cells assessed as inhibition of cell viability after 72 hrs by alamar blue assay. In kind it is functional, cell-based. Conditions: PC-3, 72 h. The essentials:
as §1

The test system of assay [4] is NFF. As to the kind of experiment: Cytotoxicity against human NFF cells assessed as inhibition of cell viability at 100 uM after 72 hrs by alamar blue assay. In kind it is functional. In a few lines:
as §2

Assay [5] deals with PC-3. As to the kind of experiment: Cytotoxicity against human PC3 cells assessed as inhibition of cell viability at 100 uM after 72 hrs by alamar blue assay. Format: functional. Conditions: PC-3, 72 h. The essentials:
as §1

Assay [6] relates to HeLa. As to the kind of experiment: Cytotoxicity against human HeLa cells assessed as inhibition of cell viability at 100 uM after 72 hrs by alamar blue assay. In kind it is functional. In a few lines: as §1

SMILES strings stand for the structures. pIC50: −log10 of the molar value.

For `COc1ccc(C/C(=N\O)C(=O)NC[C@@H](O)c2cc(Br)c(OCCCN(C)C)c(Br)c2)cc1Br`, the values for the pIC50 with HeLa [1], in the assay with NFF [2] and in the assay on PC-3 [3] were 4.72, 4.80 and 5.31, respectively.
For the compound `COC1=C(Br)[C@H](O)[C@@]2(C=C1Br)CC(C(=O)NCCCc1cnc(N)[nH]1)=NO2` [AEROPHOBIN 2], the values for the inhibition at 100 µM in the assay with NFF [4], in the assay on PC-3 [5] and in the assay on HeLa [6] were 25%, 66% and 20%, respectively.
The matching figures for `CN(C)CCCOc1c(Br)cc([C@H]2CNC(=O)O2)cc1Br`: 29%, 35% and 44%.
For `COC1=C(Br)[C@H](O)[C@@]2(C=C1Br)CC(C(=O)NCC(O)c1cc(Br)c(OC[C@H](O)CNC(=O)C3=NO[C@]4(C=C(Br)C(OC)=C(Br)[C@@H]4O)C3)c(Br)c1)=NO2` (stereo not given in full) [FOSTULARIN 3], the results for the inhibition at 100 µM with NFF [4], in the assay on PC-3 [5] and in the assay on HeLa [6] were 48%, 60% and 46%, respectively.
In the case of `COC1=C(Br)[C@H](O)[C@@]2(C=C1Br)CC(C(=O)NCC(O)c1cc(Br)c(OC[C@H]3CNC(=O)O3)c(Br)c1)=NO2` (stereo not given in full) [FOSTULARIN 2], the inhibition (usually the percentage by which the read-out fell short of the control) at 100 µM was 68% in the assay on NFF [4] and 73% in the assay on PC-3 [5]. Moreover, in the assay with HeLa [1], the pIC50 (in general, the negative decadic logarithm of the IC50, by convention in mol/L) was 4.40.
